Tested on: HCMEC/D3 cells
Assay: Cellular binding assay by flow cytometry
Assay type: cell-based, human
Conditions: p<0.001, n=3
Summary of the method: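 HCMEC/D3 cells grown at 37°C in 5% CO2 to 70% confluence, detached, and pre-treated with heparanase I (10 U/ml) and III (2 U/ml) for 1.5 h at 37°C. Cells were then incubated 1 h on ice in 1% BSA/PBS with Atto 425-labelled CXCL8 or FITC-labelled peptide (5 µg/ml). Cells were washed twice (500 x g, 5 min) and signal read by flow cytometry; mean ± SE, n=3.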

“CXCL8: recombinant human CXCL8, labelled with Atto 425 for binding assays” was tested, and the “binding to HCMEC/D3 cells pre-treated with heparanase I&III” value was “significantly reduced”.
